Hits are enriched below; roughly 1.9% of the tested compounds scored in any of these assays.
PLCb3 inh = human PLC-beta3 inhibitors, primary screen, biochemical, fluorescence | Purified PLC-beta3, fluorogenic substrate | inhibition, % at 12.2 µM | 0.18% of 370,000 active | AID 720704, 2013; in the data active = inhibition above about 11%
proCasp7 act = procaspase-7 activators, primary screen, counter-screen for procaspase-3 activator project, biochemical, absorbance, HTS, human. Caspase-7 (Homo sapiens), P55210. recombinant procaspase-7, Ac-DEVD-pNA absorbance 405 nm; D23A/D198A/D206A triple mutant, cannot self-cleave; scale: DMSO 0, 5 µM enzyme 100. activation, % at 8.5 µM. 0.093% of 330,000 active;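 active = percent activation above the screen-wide mean plus 3 SD, cut at about 25% in these data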
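Assay system: Uncleavable procaspase-7 mutant enzyme / Input: 2 µM procaspase-7 mutant as dispensed / Dosing: single nominal 8.5 µM compound dose, 0.8% DMSO final / Timing: 1 h enzyme–compound preincubation and 2 h substrate reaction, both 25 °C / Detection: p-Nitroaniline absorbance at 405 nm, read at 0 and 120 min / Replication: singlicate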
Arrestin-AP2 inh = inhibitors of beta-arrestin/AP2 binding, primary screen, biochemical, GPCR trafficking, flow cytometry; AID 504490, 2011; FITC-arrestin peptide / GST-AP2 beads; AP2 beta2 appendage carries R879A mutation; 0.31% of 340,000 active; beta-arrestin 1 C-terminal peptide binding to AP2 beta2-adaptin appendage (human); inhibition, % at 10 µM;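 active = inhibition above a set limit, near 3 SD of compounds lacking own fluorescence, cut at about 54% in these data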
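System: GST-AP2 R879A bound to glutathione beads, E. coli-expressed. Also added: 50 nM FITC-arrestin peptide. Schedule: compound with beads 12 min RT, then probe 1 h RT. Signal: bead flow cytometry, FITC channel. Read-out basis: percent response.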
PLCg1 inh = PLC-gamma1 enzyme inhibitors, primary screen, biochemical, fluorescence, purified enzyme; fluorogenic substrate; AID 720700, 2013; 0.84% of 370,000 active; inhibition, % at 12.2 µM; in the data active = inhibition above about 9.5%
proCasp3 act = activators of human procaspase-3 D3A mutant, primary screen, biochemical, absorbance, PC-3 D3A mutant, single concentration; recombinant procaspase-3 D3A, Ac-DEVD-pNA absorbance 405 nm; 0.11% of 330,000 active; Caspase-3 (Homo sapiens), P42574; activation, % at 8.5 µM;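 active = activation above the mean of all tested compounds plus 3 SD, cut at about 21% in these data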
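Technique: 405 nm absorbance of p-nitroaniline, reads at 0 and 120 min; Test system: Procaspase-3 D3A mutant; Incubation: 1 h enzyme-compound preincubation, then 2 h substrate reaction, 25 °C; Repeats: singlicate, each compound tested once; Benchmarks: low control DMSO wells, high control DMSO plus 5 µM PC-3 D3A.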
sPLA2-III inh = human group III sPLA2 inhibitors, primary screen, biochemical, QFRET, BODIPY PC-A2 liposome substrate. Group 3 secretory phospholipase A2 (Homo sapiens), Q9NZ20. QFRET BODIPY PC-A2 liposome hydrolysis, fluorescence. inhibition, % at 12.2 µM. 0.56% of 370,000 active. AID 743126, 2013;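 active = inhibition above mean plus 3 SD of compounds lying within the high and low control bounds, cut at about 19% in these data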
Target sequence (Q9NZ20 whole entry, looked up): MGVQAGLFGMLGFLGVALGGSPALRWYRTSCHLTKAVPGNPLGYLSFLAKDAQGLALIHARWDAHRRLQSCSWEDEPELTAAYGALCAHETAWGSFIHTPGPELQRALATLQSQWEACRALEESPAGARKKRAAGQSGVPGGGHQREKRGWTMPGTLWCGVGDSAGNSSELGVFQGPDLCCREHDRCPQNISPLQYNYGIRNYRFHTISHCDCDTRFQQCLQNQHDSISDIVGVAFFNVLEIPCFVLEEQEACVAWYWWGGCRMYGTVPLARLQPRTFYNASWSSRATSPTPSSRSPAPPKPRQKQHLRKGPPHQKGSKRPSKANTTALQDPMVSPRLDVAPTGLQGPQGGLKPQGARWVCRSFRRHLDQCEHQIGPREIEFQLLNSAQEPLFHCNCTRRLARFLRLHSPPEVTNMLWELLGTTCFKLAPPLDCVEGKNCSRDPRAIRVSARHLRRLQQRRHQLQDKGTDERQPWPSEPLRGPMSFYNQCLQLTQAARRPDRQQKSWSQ
sPLA2 confirm = human group III sPLA2 inhibitors, confirmation, biochemical, QFRET, triplicate | shares compounds with sPLA2-III inh | recombinant hGIII-sPLA2, BODIPY PC-A2 QFRET fluorescence | inhibition, % at 12.2 µM | 34% of 2,000 active | AID 743280, 2014;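 active = mean inhibition across triplicates above the hit cutoff set in the earlier primary screen, cut at about 19% in these data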
BODIPY interf = 535nm fluorescence optical interference, confirmation, artefact control for HGIII-sPLA2 inhibitor project, biochemical, QFRET | AID 743282, 2014 | BODIPY FL product fluorescence interference | shares compounds with sPLA2-III inh | inhibition, % at 12.2 µM | 8.5% of 2,000 active;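 active = average inhibition above the solvent-only control mean plus 3 SD, cut at about 6% in these data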
535nm interf DR = 535nm fluorescence optical interference, dose response, artefact control for HGIII-sPLA2 inhibitor project, biochemical, QFRET. AID 743455, 2014. shares compounds with sPLA2-III inh. BODIPY FL product fluorescence interference, cell-free. 240 tested, under 10 active. IC50, µM;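 active = IC50 at or below 10 µM; inactive = IC50 above 10 µM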
Of the large screens only hits and unclear results are named; the others gave an inactive call (follow-up assays come after a bar, where shown).

COc1ccc(CCN2CCCn3c2nc2c3c(=O)n(CC(C)C)c(=O)n2C)cc1OC	sPLA2-III inh 24 (no result: proCasp7 act, proCasp3 act) | sPLA2 confirm inactive | BODIPY interf inactive
COC(=O)[C@@]12CCCCC3=C1N(CCC3)C(=O)[C@H]2CC(=O)NCc1cccs1	none (no result: proCasp7 act, Arrestin-AP2 inh, proCasp3 act)
CN(Cc1ccccc1)C(=O)OCc1cn(Cc2ccc(Cl)cc2)nn1	none (no result: proCasp7 act, Arrestin-AP2 inh, proCasp3 act)
CC(C)CCNC(=S)Nc1ccccc1F	sPLA2-III inh 20 | sPLA2 confirm inactive | BODIPY interf inactive
CCCCN1C(=O)N2CCc3ccccc3C2CS1(=O)=O (stereo not given)	none (no result: proCasp7 act, Arrestin-AP2 inh, proCasp3 act)
CCOc1ccc(OCC(=O)Nc2ccc(N3CCCCC3)cc2)cc1	none
CCNC(=S)NNC(=S)NCc1ccccc1	sPLA2-III inh 21 | sPLA2 confirm 39 | BODIPY interf inactive | 535nm interf DR inactive
COc1ccc(C(=O)NC(=S)NNC(=O)c2c(-c3ccccc3)noc2C)cc1OC	sPLA2-III inh 19.9 | sPLA2 confirm 29.1 | BODIPY interf inactive | 535nm interf DR inactive
Cc1ccccc1NC(=O)CC1SC(=O)N(c2ccccc2)C1=O (stereo not given)	none
CCN(CC(=O)Nc1cc(Cl)ccc1C)C(=O)C1CC(=O)N(Cc2ccccc2)C1 (stereo not given)	none
CCc1ccc(NC(=S)Nc2ccc3cn[nH]c3c2)cc1	sPLA2-III inh 19.3 | sPLA2 confirm inactive | BODIPY interf inactive
Nc1ccccc1C#CC(=O)c1ccccc1	none
COc1ccc(C(NC(=O)C(C)C)c2ccc3cccnc3c2O)cc1 (stereo not given)	sPLA2-III inh 23 | sPLA2 confirm 19 | BODIPY interf inactive
O=C1C(=O)N(Cc2ccc(-c3ccccc3)cc2)c2ccc(OC(F)(F)F)cc21	sPLA2-III inh 26 (no result: proCasp7 act, Arrestin-AP2 inh, proCasp3 act) | sPLA2 confirm 34 | BODIPY interf inactive | 535nm interf DR inactive
COc1ccc(C(C)NC(=O)c2ccccc2Br)cc1OC (stereo not given)	none
COc1ccccc1Cn1c(=S)[nH]c2cc(C(=O)N3CC(C)CC(C)C3)ccc2c1=O (stereo not given)	none (no result: proCasp7 act, Arrestin-AP2 inh, proCasp3 act)
COC(=O)c1cc(-c2cccc(OCc3ccccc3)c2)c(=O)n2c1CCC2	none (no result: proCasp7 act, Arrestin-AP2 inh, proCasp3 act)
O=C(Cn1cncn1)c1ccc(Cl)cc1	none
CCCCC(=O)NC(c1ccc(Cl)cc1Cl)c1ccc2cccnc2c1O (stereo not given)	sPLA2-III inh 21 (no result: proCasp7 act, proCasp3 act) | sPLA2 confirm 30 | BODIPY interf inactive
O=C(NNC(=S)Nc1ccc(Br)cc1)c1ccccc1	sPLA2-III inh 20 (no result: proCasp7 act, proCasp3 act) | sPLA2 confirm 22 | BODIPY interf 6.7
COc1ccccc1CNC(=O)C[C@H]1CC[C@H]2[C@H](COc3ccc(NS(=O)(=O)c4ccc(C)cc4)cc3C(=O)N2C)O1	none (no result: proCasp7 act, Arrestin-AP2 inh, proCasp3 act)
O=C1c2ccccc2C(=O)c2c1ccc(O)c2O	sPLA2-III inh 21 (no result: proCasp7 act, proCasp3 act) | sPLA2 confirm inactive | BODIPY interf inactive
S=C(NCc1ccco1)N/N=C/c1ccncc1	none
CCCCN(C)S(=O)(=O)c1ccc(C(=O)N=c2sc3cc(NC(C)=O)ccc3n2C)cc1	none
O=C(NNC(=O)C1CCN(S(=O)(=O)c2ccc(Cl)cc2)CC1)c1ccccc1O	sPLA2-III inh 21 | sPLA2 confirm inactive | BODIPY interf inactive
OC(COCc1ccc(Cl)cc1)CN1CCc2ccccc2C1 (stereo not given)	sPLA2-III inh 23 | sPLA2 confirm inactive | BODIPY interf inactive
Nc1nc(N)c2cc(Sc3ccc(Cl)cc3)ccc2n1	none (no result: proCasp7 act, Arrestin-AP2 inh, proCasp3 act)
CCC(CC)COC(=O)C1=C(C)NC(=O)NC1c1ccc(N(C)C)cc1 (stereo not given)	sPLA2-III inh 23.5 | sPLA2 confirm 23.0 | BODIPY interf inactive
S=C(N/N=C/c1cccs1)NC1CC2CCC1C2 (stereo not given)	sPLA2-III inh 28 | sPLA2 confirm 36 | BODIPY interf inactive | 535nm interf DR inactive
CCOC(=O)C1(C)CCCCCN1C(=O)c1ccc(N(C)C)cc1 (stereo not given)	sPLA2-III inh 19 (no result: proCasp7 act, Arrestin-AP2 inh, proCasp3 act) | sPLA2 confirm inactive | BODIPY interf inactive
COC(=O)c1ccc(C(=O)OC)c(NC(=S)N2CCC(C)CC2)c1	sPLA2-III inh 22 | sPLA2 confirm inactive | BODIPY interf inactive
O=C(NNC(=S)Nc1ccc(Br)cc1)c1ccccc1Br	sPLA2-III inh 35 (no result: proCasp7 act, proCasp3 act) | sPLA2 confirm 26 | BODIPY interf 8.2
CC(C)c1ccccc1NC(=S)NC(=O)C1CCCCC1	none
COc1ccc(C)cc1S(=O)(=O)N1CCCC(N2CCOCC2)C1 (stereo not given)	none (no result: proCasp7 act, proCasp3 act)
CCC(=O)NC(c1cc(Cl)c2cccnc2c1O)C(C)C (stereo not given)	none
CCCCC[C@@H](/C=C/C1C(=O)C=C[C@H]1C/C=C\CCCC(=O)OC)OC(C)=O (stereo not given in full)	none (no result: proCasp7 act, proCasp3 act)
Cc1ccccc1C(=O)Nc1nnc(-c2ccc(F)cc2)o1	none
C/C(=N\NC(=O)c1ccc(CN2CCc3ccccc3C2)cc1)c1ccccc1O	sPLA2-III inh 32.8 | sPLA2 confirm 24.3 | BODIPY interf inactive
COc1cccc(CN2CC(C(=O)NCCCc3ccncc3)CCC2=O)c1 (stereo not given)	none (no result: proCasp7 act, proCasp3 act)
S=C(NC1CCCC1)NC1CCCC1	none
COC(=O)[C@]12C[C@H](CC(=O)NCc3ccc(OC)c(OC)c3)C(=O)N(Cc3ccc4c(c3)OCO4)C1=C[C@H](C(C)(C)C)O[C@@H]2C	none (no result: proCasp7 act, Arrestin-AP2 inh, proCasp3 act)
